In the library only some 4.6% were active in any assay of this set; here they are far more common.
OX1R antag-1: blocks the human orexin 1 receptor; O43613; CHO/OX1R cells, Fluo-8 calcium fluorescence, orexin A; inhibition, % at 5 µM; hit rate 0.43% among 330,000; AID 434989;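 active = inhibition above its plate's threshold, mean inhibition of all tested compounds on the plate plus 3 SD, cut at about 37% in these data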;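 note: 0% = orexin A challenge wells and 100% = SB-334867-A antagonist wells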
CHO parental Ca: counter-screen: ATP calcium response change in parental CHO cells; parental CHO-K1, ATP-induced calcium, Fluo-8 fluorescence; inhibition, % at 5.6 µM; hit rate 0.63% among 330,000;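 active = inhibition above that plate's mean sample inhibition plus 3 SD, cut at about 26% in these data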;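 note: 0% = ATP-challenged DMSO wells and 100% = DMSO wells without ATP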
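Material: Parental CHO cells | Reagent: ATP | Compound dosing: Single nominal dose of 5.6 µM per compound | Detection: Intracellular calcium via Fluo-8 no-wash fluorescent dye | Read-out: % inhibition of ATP-induced calcium mobilization | Benchmarks: Low control ATP plus DMSO, high control DMSO only | Replicates: Singlicate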
GPR7 antagonist: human neuropeptides B/W receptor 1 antagonism | inhibition, % at 4.4 µM | GPR7-expressing cells, fluorescence antagonist assay | hit rate 1.1% among 290,000 | P48145 | AID 1861; in the data active = inhibition above about 16%, passing the limit was not always enough;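 note: cells stimulated with the agonist NPW; 0% = agonist with vehicle and 100% = vehicle without agonist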
Target sequence (P48145 whole entry, looked up): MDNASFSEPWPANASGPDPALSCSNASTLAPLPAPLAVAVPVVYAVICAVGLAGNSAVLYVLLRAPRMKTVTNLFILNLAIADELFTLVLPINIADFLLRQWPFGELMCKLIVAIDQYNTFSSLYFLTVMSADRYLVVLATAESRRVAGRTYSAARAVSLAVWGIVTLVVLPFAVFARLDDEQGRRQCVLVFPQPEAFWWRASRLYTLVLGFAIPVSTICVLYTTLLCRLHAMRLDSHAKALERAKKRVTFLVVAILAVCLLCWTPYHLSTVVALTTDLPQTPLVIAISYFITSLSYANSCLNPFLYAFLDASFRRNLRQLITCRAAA
TAAR1 ag: human TAAR1 agonism. Q96RJ0. CHO RD-HGA16 TAAR1, Fluo-8 calcium fluorescence; vehicle wells 0%, saturating PEA agonist 100%. activation, % at 3 µM. hit rate 0.99% among 360,000;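 active = activation above the mean activation of all test compounds in the run plus 3 SD, cut at about 38% in these data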
Target sequence (Q96RJ0 whole entry, looked up): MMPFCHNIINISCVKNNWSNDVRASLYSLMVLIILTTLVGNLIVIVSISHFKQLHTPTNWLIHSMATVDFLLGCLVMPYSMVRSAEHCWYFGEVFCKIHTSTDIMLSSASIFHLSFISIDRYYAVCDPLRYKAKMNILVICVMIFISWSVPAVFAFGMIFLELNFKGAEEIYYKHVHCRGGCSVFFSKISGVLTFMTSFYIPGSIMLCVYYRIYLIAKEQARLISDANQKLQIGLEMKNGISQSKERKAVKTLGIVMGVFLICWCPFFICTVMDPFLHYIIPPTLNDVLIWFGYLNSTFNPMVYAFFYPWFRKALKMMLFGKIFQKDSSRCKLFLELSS
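Assay system – CHO-derived RD-HGA16 cells with stable Gα16 and human TAAR1 · Compound dosing – one-point dosing at 3 µM (nominal) · Incubation – 17-24 h seeding, 75 min 37 °C dye, 30 min RT · Measured by – kinetic Fluo-8 calcium fluorescence · Control set – DMSO vehicle as 0%, PEA at EC100 as 100% · Repeats – single well for each compound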
OX1R antag-2: OX1R (human) antagonism | inhibition, % at 6.6 µM | OX1R-expressing cells, FRET antagonist read-out | O43613 | hit rate 1.8% among 330,000; in the data active = inhibition mostly above about 38%, no sharp cut-off; inactive = mostly below about 40%;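 note: 0% = agonist challenge alone and 100% = reference antagonist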
TAAR1 antagonist: antagonists of human TAAR1; AID 624466; inhibition, % at 3 µM; Q96RJ0; CHO RD-HGA16 TAAR1, Fluo-8 calcium fluorescence, antagonist; hit rate 1.5% among 360,000;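 active = inhibition above a per-plate cutoff, the mean inhibition of test compounds on that plate plus 3 SD, cut at about 49% in these data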;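 note: 0% = DMSO plus EC80 beta-PEA response and 100% = DMSO alone without agonist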
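Test system – hTAAR1-expressing CHO RD-HGA16 cells, Gα16-coupled · Also added – β-PEA at EC80 concentration, post-compound challenge · Compound – 3 µM, single point · Incubation – dye loading 75 min at 37 °C, then 30 min room temperature · Measured by – Fluo-8 intracellular calcium dye fluorescence, real-time kinetic reads · Benchmarks – vehicle and agonist controls · Replicates – singlicate, one well per test compound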
Numbers without * were called inactive; . = no result shown.

SMILES | OX1R antag-1 | CHO parental Ca | GPR7 antagonist | TAAR1 ag | OX1R antag-2 | TAAR1 antagonist
Cn1cc(S(=O)(=O)N2CCc3ccccc32)cc1C(=O)NC(C)(C)C | -10 | 33* | -3 | 3 | 7 | -18
CCOCC(O)CNc1ccccc1 (centres undefined) | 14 | 0 | -10 | 4 | 0 | -15
CCOCCCNC1=C(Cl)C(=O)c2ccccc2C1=O | -8 | -7 | -10 | 14 | 71* | -8
Cc1ccccc1OCC(=O)Nc1ccc(C)c(S(=O)(=O)N2CCCCCC2)c1 | -19 | 8 | . | 0 | 37 | 49*
O=C(c1ccccc1)N(CCCl)C(=O)N(CCCl)C(=O)c1ccccc1 | . | . | . | 11 | . | 23
Cc1c(C(=O)OCC(=O)N2CC(C)CC(C)C2)oc2ccccc12 (centres undefined) | -24 | -17 | . | 4 | 70* | -47
O=C(N[C@@H](Cc1ccccc1)C(=O)OCc1ccccc1)c1nc[nH]c1C(=O)N1CCc2ccccc2C1 | 31 | 30 | . | 7 | 14 | 59*
CC1(C)c2[nH]c3ccccc3c2C[C@@H]2C(=O)N(Cc3ccccc3Cl)C(=O)N21 | -10 | -15 | . | 13 | 10 | 49*
O=S(=O)(c1ccccc1)N1CCC(O)(CSc2ccc(Cl)cc2)CC1 | 46* | 62* | -5 | 8 | 25 | 22
COc1ccc(OC[C@@H](O)CNC(=O)c2cccc3c2C(=O)c2ccc(Cl)cc2S3(=O)=O)cc1 | -22 | -35 | . | 25 | 42* | 35
COc1ccccc1CC(=O)NN1C(=O)c2ccccc2C1=O | 13 | -3 | -1 | 3 | 6 | 7
COc1ccc(S(=O)(=O)Nc2ccccc2-c2nnn(CC(=O)Nc3ccccc3OC)n2)cc1 | 33 | 44* | -10 | 2 | 60* | 37
CC(=O)Nc1ccc(NC(=O)COc2cccc3c2OC(C)(C)C3)cc1 | -11 | -23 | -9 | 2 | 7 | -1
CC1=C(C(=O)NC2CCCc3c2cnn3-c2cccc(C)c2C)OCCO1 (centres undefined) | 15 | 14 | -3 | 2 | 67* | 23
CC1=C(C(=O)Nc2cc(C(=O)N3CCN(c4ccc(Cl)cc4)CC3)ccc2C)SCCO1 | . | . | . | 7 | . | 40
O=C(Nc1nccs1)c1cc2c(s1)-c1ccccc1OC2 | -2 | 12 | 17* | 3 | 42 | 12
O=c1c2cc([N+](=O)[O-])cc([N+](=O)[O-])c2[nH]n1-c1ccccc1 | -11 | -2 | -6 | 2 | 6 | -21
Cc1cccc(C)c1-n1nnnc1C1c2ccccc2C(=O)N1CCOc1ccccc1 (centres undefined) | . | . | . | 0 | . | 2
CCCCCCc1c(C)nc(-n2[nH]c(C)c(CCO)c2=O)[nH]c1=O | -28 | -12 | -14 | 1 | -24 | -7
O=C(Oc1cccc(C(=S)N2CCOCC2)c1)c1cc([N+](=O)[O-])cc([N+](=O)[O-])c1 | -14 | -8 | -6 | -1 | 68* | -3
CC(C)(C)c1nc(NCCO)c2nnn(Cc3ccccc3)c2n1 | -22 | -28 | -18 | 33 | 11 | -16
Cc1cc(C(=O)OCC(=O)Nc2ccc(F)cc2)c(C)o1 | -19 | 1 | 3 | 12 | 16 | -16
Cc1[nH][nH]c(=O)c1C(c1ccc(-c2ccc(Cl)c(Cl)c2)o1)c1c(C)[nH][nH]c1=O | 15 | -5 | 3 | 32 | 1 | 105*
Cc1c(O)cc2c(c1O)C(=O)CC(c1ccccc1)O2 (centres undefined) | 105* | 100* | . | 0 | 4 | 8
COCCn1c(SCC(=O)N2CCCCC2)nc2c(c1=O)SC(C)C2 (centres undefined) | -21 | 100* | -2 | -1 | 15 | 7
SMILES | OX1R antag-1 | CHO parental Ca | GPR7 antagonist | TAAR1 ag | OX1R antag-2 | TAAR1 antagonist
CC(=O)C(=Nc1ccccc1Cl)NNc1ccc(Cl)cc1 | -17 | -3 | -7 | 5 | 77* | 8
O=C(C1=C[C@H](c2csc3ccccc23)C[C@H](OCCCCO)O1)N1CCN(Cc2ccc3c(c2)OCO3)CC1 | -23 | -13 | 1 | 24 | 12 | 60*
COc1ccc2cc(-c3cc(C(=O)OCC(=O)Nc4c(C)n(C)n(-c5ccccc5)c4=O)c4ccccc4n3)ccc2c1 | . | . | -4 | 13 | . | 66*
O=S(=O)(c1ccc(C2CCCCC2)cc1)N1CCCC1 | -8 | 52* | -10 | 7 | 12 | 11
COC(=O)[C@]12C[C@H](CC(=O)NCc3cccc4ccccc34)C(=O)N(Cc3ccccc3)C1=C[C@H](C1CCCC1)O[C@@H]2C | . | . | . | 0 | . | -15
N#C/C(=C\c1cccs1)C(=O)Nc1nccs1 | -8 | -13 | -10 | 7 | 14 | 7
COc1cccc(C2=CC(=O)C[C@H](c3ccc(Cl)cc3)C2)c1OC | -42 | -18 | . | 2 | 3 | 22
O=C(COC(=O)c1cccc([N+](=O)[O-])c1)c1ccc(OCc2ccccc2)cc1 | 53* | 53* | 3 | 1 | 5 | -2
O=S(=O)(Nc1nc2ccccc2nc1Cl)c1ccccc1C(F)(F)F | -1 | 1 | -9 | 6 | 16 | -10
CN(C(=O)COC(=O)CSc1ccc([N+](=O)[O-])cc1)c1ccccc1 | -13 | -12 | . | 1 | 8 | 51*
O=C(CSc1ccccc1Cl)N1CCC(c2nc3ccccc3s2)CC1 | -22 | -11 | -8 | 13 | 33 | 20
CN(C)c1ccc(C(=O)c2ccccc2C(=O)O)c(O)c1 | -15 | 3 | -7 | 2 | 12 | 7
O=C(OCCN1C(=O)c2cccc3c(N4CCOCC4)ccc(c23)C1=O)c1cc(Cl)cc(Cl)c1 | . | . | -4 | . | . | .
Cc1cc(N/N=C/c2ccccc2)nc(N)n1 | -4 | -6 | -12 | 41* | 21 | 9
Cc1ccc(NC(=O)CN2C(=O)NC3(CCCc4ccccc43)C2=O)c([N+](=O)[O-])c1 (centres undefined) | -6 | -1 | 9 | 6 | 54* | -13
COc1ccc2c(c1)CCC(C)N2C(=O)C(=O)c1c[nH]c2ccccc12 (centres undefined) | -2 | -10 | -4 | -1 | 13 | -12
O=C(COc1ccccc1[N+](=O)[O-])Nc1cccc(S(=O)(=O)NC2=NCCCCC2)c1 | -27 | 1 | . | 14 | 5 | 22
OC(CNCCC1C=Nc2ccccc21)Cn1c2ccc(Cl)cc2c2cc(Cl)ccc21 (centres undefined) | 39 | 56* | 6 | 40* | 3 | 42
O=C(/C=C/c1ccccc1)NC(N1CCOCC1)C(Cl)(Cl)Cl (centres undefined) | -7 | -4 | -1 | 1 | 12 | -9

Source: PubChem (The Scripps Research Institute Molecular Screening Center)
